Source: PubChem
OX1R antag-1 – antagonists of human orexin 1 receptor | O43613 | CHO/OX1R cells, Fluo-8 calcium fluorescence, orexin A | inhibition, % at 5 µM | hit rate 0.43% among 330,000 | AID 434989;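 active = inhibition above its plate's threshold, mean inhibition of all tested compounds on the plate plus 3 SD, cut at about 37% in these data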;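 note: 0% = orexin A challenge wells and 100% = SB-334867-A antagonist wells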
OX1R antag-2 – OX1R (human) antagonism. inhibition, % at 6.6 µM. hit rate 1.8% among 330,000. AID 485270. O43613. OX1R-expressing cells, FRET antagonist read-out; in the data active = inhibition mostly above about 38%, no sharp cut-off; inactive = mostly below about 40%;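 note: 0% = agonist challenge alone and 100% = reference antagonist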
TAAR1 antag – antagonists of human TAAR1. Q96RJ0. CHO RD-HGA16 TAAR1, Fluo-8 calcium fluorescence, antagonist. inhibition, % at 3 µM. hit rate 1.5% among 360,000;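 active = inhibition above a per-plate cutoff, the mean inhibition of test compounds on that plate plus 3 SD, cut at about 49% in these data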;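 note: 0% = DMSO plus EC80 beta-PEA response and 100% = DMSO alone without agonist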
Target sequence (Q96RJ0 whole entry, looked up): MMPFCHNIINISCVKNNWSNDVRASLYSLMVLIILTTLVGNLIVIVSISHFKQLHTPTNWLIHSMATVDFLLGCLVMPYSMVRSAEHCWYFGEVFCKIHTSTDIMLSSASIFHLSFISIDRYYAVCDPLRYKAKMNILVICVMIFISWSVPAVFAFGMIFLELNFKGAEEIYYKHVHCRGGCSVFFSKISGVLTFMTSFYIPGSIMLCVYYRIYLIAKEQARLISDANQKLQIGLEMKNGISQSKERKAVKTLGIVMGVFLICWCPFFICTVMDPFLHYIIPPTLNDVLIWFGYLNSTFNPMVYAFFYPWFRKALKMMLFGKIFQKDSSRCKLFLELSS
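Test system – hTAAR1-expressing CHO RD-HGA16 cells, Gα16-coupled · Reagent – β-PEA at EC80 concentration, post-compound challenge · Compound dosing – 3 µM, single point · Timing – 140 s kinetic read after compound, 140 s after agonist · Detection – Fluo-8 intracellular calcium dye fluorescence, real-time kinetic reads · Control set – DMSO and EC80 PEA controls · Repeats – n of 1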
CHO parental Ca – counter-screen for OX1R antagonists: effect in parental CHO cells; parental CHO-K1, ATP-induced calcium, Fluo-8 fluorescence; inhibition, % at 5.6 µM; hit rate 0.63% among 330,000;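 active = inhibition above that plate's mean sample inhibition plus 3 SD, cut at about 26% in these data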;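 note: 0% = ATP-challenged DMSO wells and 100% = DMSO wells without ATP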
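Assay system – parental CHO cells · Reagent – ATP stimulus · Detection – intracellular calcium via Fluo-8 no-wash fluorescent dye · Evaluation – percent inhibition of ATP-evoked calcium rise, normalized to controls · Controls – ATP wells versus no-ATP DMSO wells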
TAAR1 agonist – human TAAR1 agonism; CHO RD-HGA16 TAAR1, Fluo-8 calcium fluorescence; vehicle wells 0%, saturating PEA agonist 100%; hit rate 0.99% among 360,000; Q96RJ0; activation, % at 3 µM;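 active = activation above the mean activation of all test compounds in the run plus 3 SD, cut at about 38% in these data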
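Benchmarks: low control DMSO, high control PEA (EC100); System: CHO RD-HGA16 cells carrying human TAAR1 plus Gα16; Detection: Fluo-8 fluorescence, 5 s baseline then 140 s kinetic read; Schedule: 17-24 h plating, Fluo-8 75 min 37 °C, 30 min RT; Read-out basis: % activation from peak over basal fluorescence ratio, DMSO-to-PEA scaled.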
GPR7 antagonist – human neuropeptides B/W receptor 1 antagonism | P48145 | GPR7-expressing cells, fluorescence antagonist assay | inhibition, % at 4.4 µM | hit rate 1.1% among 290,000; in the data active = inhibition above about 16%, passing the limit was not always enough;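 note: cells stimulated with the agonist NPW; 0% = agonist with vehicle and 100% = vehicle without agonist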
Active calls of the source: *; . = no result given. The list is not random: actives were taken first. Their share in the collection is about 4.6%.

SMILES | OX1R antag-1 | OX1R antag-2 | TAAR1 antag | CHO parental Ca | TAAR1 agonist | GPR7 antagonist
C/C(=N\Nc1cccc(C(=O)O)c1)c1ccc(Cl)s1 | 5 | 18 | 13 | 4 | -1 | -16
Cc1nnc2n1N=CC=C(C(C)(C)C)S2 | 1 | 14 | 15 | 0 | 0 | 6
COc1ccccc1NS(=O)(=O)c1cc(NC(=O)CN2C(=O)NC3(CCCC3)C2=O)ccc1C | -11 | 34 | -14 | -14 | 0 | .
Cc1[nH]c2ccccc2c1C(=O)COC(=O)C1CC(O)CN1S(=O)(=O)c1ccc(Cl)cc1 (stereo unspecified) | -4 | 16 | 44 | -22 | 12 | .
O=C1C=C(N2CCOCC2)c2ccccc2C1=O | -13 | 64* | 13 | -3 | 5 | -9
Cc1ccc(C)c(C(C)NC(=S)NCc2ccc(F)cc2)c1 (stereo unspecified) | 41* | 31 | -3 | 67* | 18 | 22
CCc1ccc(NC(=O)c2ccc(F)c(S(=O)(=O)N(CC)c3ccccc3)c2)cc1 | 0 | 25 | 59* | 34 | 6 | -18
O=C(/C=C/c1ccccc1)c1ccc(NC2=NCCCS2)cc1 | -7 | 15 | -10 | 10 | 5 | 8
CN(C)C(=O)CN1C(=O)C2CCCCN2C(=O)c2ccccc21 (stereo unspecified) | 7 | 19 | -4 | 1 | 8 | -14
O=C(NCc1ccco1)c1cc(-c2ccccc2)nc2ccccc12 | -30 | 42 | 47 | -25 | 8 | -1
COc1ccc(C(=O)NC2CC(C)(C)NC(C)(C)C2)cc1S(=O)(=O)N1CCOCC1 | . | . | -9 | . | 4 | .
CC(C)C1C(C#N)=C(N)Oc2n[nH]c(-c3ccc4ccccc4c3)c21 (stereo unspecified) | 42 | -4 | 32 | 34* | 22 | -8
Cc1cccc(N2CCN(C(=O)C3CC(=O)N(c4ccc5c(c4)OCCO5)C3)CC2C)c1 (stereo unspecified) | 1 | -4 | 55* | -14 | 17 | .
COc1ccc(NC(=O)COc2ccccc2)c(OC)c1 | -9 | 19 | 0 | -21 | 9 | 4
COc1ccc(N(C(=O)COc2cccc(C)c2)S(=O)(=O)c2ccc(C)cc2)cc1 | -25 | 26 | -30 | -5 | 2 | -7
COc1ccc2cc(CN(CC3CCCO3)S(=O)(=O)c3ccccc3)c(=O)[nH]c2c1 (stereo unspecified) | -9 | 12 | 3 | -12 | 19 | -5
COc1ccc(N(S(=O)(=O)c2ccccc2)S(=O)(=O)c2ccccc2)c(N)c1 | -4 | 20 | 51* | -11 | 13 | .
Nc1ccccc1SCC(=O)Nc1ccc2c(c1)OCCO2 | 1 | 0 | 3 | -2 | 0 | 6
Cn1c(=O)oc2cc(S(=O)(=O)N3CCN(c4ccccc4F)CC3)ccc21 | 5 | 10 | -11 | 3 | 3 | 5
CCCN(CC(=O)Nc1ccccc1C)C(=O)c1ccc(S(=O)(=O)N2CCCCC2)cc1 | -20 | -2 | -28 | -14 | 0 | 3
CCN(CC)C(=O)c1cccc2nc3ccccc3nc12 | -36 | 72* | -29 | -18 | 3 | -2
Cc1cc(SCC(=O)N(C)C2CCCCC2)nc2ccccc12 | -3 | 36* | 11 | -14 | 23 | .
CCOC(=O)C1CCN(C(=O)COC(=O)CSc2ccc(C(N)=O)cc2[N+](=O)[O-])CC1 | -11 | 55* | -1 | -5 | 0 | -10
CCN1CCN(Cc2ccc(NC(=O)c3ccc(C)c(NC(=O)c4c[nH]c5cc(C(F)(F)F)ccc5c4=O)c3)cc2C(F)(F)F)CC1 | 10 | 21 | 17 | 22 | 1 | .
COc1ccc(CCNC(=O)C(=O)NCC2CCCN2S(=O)(=O)c2cccs2)cc1 (stereo unspecified) | -27 | 9 | 46 | -18 | 18 | .
O=C(CCc1ccccc1)NC1(Cc2ccccc2)CCN(CCCc2ccccc2)C1=O (stereo unspecified) | -11 | 7 | 55* | -29 | 7 | .
O=C(Nc1ccc(Cl)cn1)c1cccc2c(Br)cccc12 | -27 | -5 | 13 | -23 | 2 | 5
CC(C)c1nn2c(=O)cc(COc3cccc(NC(=O)c4ccco4)c3)nc2s1 | -28 | 5 | 19 | -32 | 5 | -13
NC1=Nc2cccc3cccc1c23 | -4 | 71* | 18 | 11 | 2 | -10
Cc1ccc(Nc2ccc([N+](=O)[O-])nc2[N+](=O)[O-])cc1 | 2 | 62* | -7 | -8 | 1 | 4
